The sample as a whole holds a higher share of hits than the screen did.
BB579 growth dn = yeast BB579 growth reduction in restrictive medium; S. cerevisiae BB579 growth, OD615, 48 h; inhibition, % at 10 µM; hit rate 0.51% among 140,000; AID 804;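 active = inhibition above a set limit, 3 SD over the mean compound inhibition, cut at about 44% in these data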
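Test system: S. cerevisiae DeaD strain BB579 yeast; Medium: restrictive CSMM-D medium; Compound: one dose, 10 µM compound with 0.25% DMSO; Incubation: 4 h cell preincubation, 48 h compound exposure, 30 °C humidified; Signal: OD at 615 nm; Benchmarks: amphotericin B at 10 µg/mL as positive control.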
PostGolgi ctrl = yeast control strain growth, post-Golgi counter-screen; hit rate 5% among 98,000; inhibition, % at 10 µM; efflux-deficient yeast background strain, growth absorbance A615, 16 h
PostGolgi yeast = growth inhibition of a yeast mutant, post-Golgi transport screen | post-Golgi transport phenotypic cell assay | inhibition, % at 10 µM | hit rate 0.9% among 98,000 | AID 739;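 also: yeast cells grown in 1536-well plates; yeast grown about 18 h at 30C before absorbance read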
Yeast lifespan up = yeast lifespan extension. S. cerevisiae growth with nicotinamide, OD615; deaD strain in restrictive glucose medium. inhibition of the nicotinamide effect, % at 10 µM. hit rate 0.68% among 130,000. AID 775;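 active = inhibition above a set limit, placed 3 SD over the median of all compounds, cut at about 26% in these data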;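 also: 0% = nicotinamide-treated wells and 100% = cells grown without nicotinamide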
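Material: Modified budding yeast, DeaD strain | Medium: Restrictive glucose medium | Probe or stimulus: 1.5 mM nicotinamide | Dosing: Single dose 10 µM compound, 0.25% DMSO | Times: 48 h at 30 °C | Technique: OD615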
Active calls of the source: *; · = not tested or not shown. Rule as the data show it, unless noted: active = inhibition above about 30%; inactive = the rest.

SMILES	BB579 growth dn	PostGolgi ctrl	PostGolgi yeast	Yeast lifespan up
CCN(CC(=O)Nc1ccc2c(c1)OCCO2)S(=O)(=O)c1ccc(C)cc1	-34	2	-2	10
CCOC(=O)CSc1nnc(SCCN2C(=O)c3ccccc3C2=O)s1	2	11	-4	-6
CN1CCN(c2cc(-c3ccccc3)nc3cc(-c4ccc(F)cc4)nn23)CC1	-47	73*	23	-8
Cc1ccc(C(=O)Nc2ccc(S(=O)(=O)N3CCc4ccccc43)cc2)o1	-17	24	7	-11
CC(=O)N1CCN(c2nnnn2-c2ccccc2)CC1	2	6	-2	-6
O=C(O)C1CCCCC1C(=O)Nc1ccccc1F (configuration not stated)	-64	42*	-12	-2
COc1cc2c(cc1NC(=O)CN1C(=O)NC3(CCc4ccccc43)C1=O)oc1ccccc12 (configuration not stated)	-70	38*	8	2
CCOC(=O)c1c(C)[nH]c(C(=O)N/N=C\c2ccccc2Cl)c1C	-13	·	·	-1
Cc1ccc(Cn2ccc(=O)c(OCc3ccccc3)c2C)cc1	-8	9	-6	-6
O=C(NCc1ccc2c(c1)OCO2)c1ccc(CN2CCOCC2)cc1	-37	33*	4	-12
Cc1c(Cc2ccccc2)sc(/N=C/c2c(O)ccc3ccccc23)c1C(N)=O	-42	·	·	12
CCN(C(=O)c1cc2cccc(OC)c2oc1=O)c1ccccc1	-18	0	-9	-8
Cc1ccc2oc(-c3cccc(NC(=O)/C=C/c4cccc([N+](=O)[O-])c4)c3C)nc2c1	-13	·	·	-6
Cn1c(=O)n(Cc2ccc(F)cc2)c(=O)c2c1nc1n2CCCN1Cc1ccccc1	-69	45*	2	-11
CC1CCN(C(=O)Cn2c(=O)n(CCc3ccccc3)c(=O)c3ccccc32)CC1	-19	43*	21	3
CCSc1nnc(NC(=O)CSc2nc3c(cc2C#N)CCCC3)s1	-40	2	6	-24
CCOc1ccc(OCC)c(NS(=O)(=O)c2ccc3c(c2)CCN3C(=O)C2CCC2)c1	-51	8	-2	1
Cn1cc(/C=N/n2cnc3sc4c(c3c2=O)CCCC4)c2ccccc21	2	21	-1	-14
N=c1n(CCN2CCOCC2)c2ccccc2n1CC(=O)c1ccc(Cl)c(Cl)c1	95*	0	-2	-28
C=CCn1c(COc2ccccc2F)nnc1SCC(=O)Nc1cc2oc3ccccc3c2cc1OC	-25	15	2	-3
Cc1cccc2cc(CN(Cc3ccc(F)cc3)C(=O)N(C)C)c3nnnn3c12	-25	32*	12	-11
Cc1cccc(NC(=O)C2CCCN2S(=O)(=O)c2cccc3cccnc23)c1 (configuration not stated)	26	20	-2	1
CC(=O)NCCn1c(SCc2ccc(C)cc2)nc2ccccc2c1=O	-36	34*	3	-17
COc1cc2c(cc1OC)CN(C(=O)c1ccccc1C(=O)O)CC2	-19	4	1	-10
CC(C)c1ccc(N2C(=O)CSC23C(=O)N2CCCc4cccc3c42)cc1 (configuration not stated)	-28	17	6	-1
SMILES	BB579 growth dn	PostGolgi ctrl	PostGolgi yeast	Yeast lifespan up
CN(C)S(=O)(=O)c1cccc(NC(=S)Nc2cc(Cl)cc(Cl)c2)c1	-29	84*	97*	-6
CC(NC(=O)CSc1nnc(COc2ccccc2)o1)c1ccccc1 (configuration not stated)	-29	2	-1	-4
COc1ccc(S(=O)(=O)Cc2ccc(C(=O)N3CCN(c4ccc(Cl)cc4)CC3)o2)cc1	-25	37*	-1	-6
CC1(C)Cc2ccccc2-c2nnc(SCC(=O)Nc3ccc4c(c3)OCO4)n21	19	-1	-8	81*
CCCc1cc(C(=O)Cc2ccc(C(=O)OCC)o2)c(O)cc1O	-12	31*	-1	-9
N#Cc1ccc(OCC(=O)N/N=C2/CC(c3ccccc3)Oc3ccccc32)cc1 (configuration not stated)	-23	·	·	0
Cc1ccc2occ(C(=O)c3ccco3)c(=O)c2c1	-50	16	9	58
O=C(Nc1nc2c(s1)CCCC2)c1cccnc1	-82	19	-3	-11
Cc1nc(SCC(=O)Nc2cccc(Cl)c2)n[nH]1	-49	44*	-4	-7
COC(=O)c1[nH]c2ccc(Cl)cc2c1NC(=O)CN1CCc2cc(OC)c(OC)cc2C1	-60	31*	4	-16
Cc1nn2c(N3CCN(C(=O)c4ccco4)CC3)cc(C(C)(C)C)nc2c1-c1ccccc1	-10	91*	10	-16
Oc1ccc2ccccc2c1/C=N/c1nccs1	-41	7	3	75*
C/C(=N\Nc1nc2c(s1)CCCC2)c1ccccc1	63*	20	-3	-19
COc1ccc2cc(CCNC(=O)c3ccc4c(c3)OCO4)c(=O)[nH]c2c1	-45	30*	-4	-11
c1ccc(C2=Nn3c(nnc3-c3n[nH]c4c3CCC4)SC2)cc1	-10	3	10	-7
O=[N+]([O-])c1ccc(N/N=C/c2c[nH]c3ccccc23)cc1	-45	91*	99*	-2
Cc1onc(-c2c(Cl)cccc2Cl)c1C(=O)N/N=C(\N)COc1ccc(Cl)cc1	-38	32*	2	-14
Cc1ccc(Nc2nc(N)nc(CSc3nc4ccccc4s3)n2)cc1	-71	51*	2	-20
N=c1n(CCOc2ccccc2)c2ccccc2n1CCN1CCOCC1	-7	3	6	-5
O=C(CCSc1ccc(Cl)cc1)NC1CCCCC1	-10	6	0	-17
Cc1ccc(CNC(=O)c2cc3c(-c4ccc(Cl)cc4)nn(C)c3s2)o1	-23	53*	-7	-8
CC(C)(C)NC(=O)CN(Cc1cccs1)C(=O)c1csnn1	-22	31*	-10	-1
CC1=CC(C)(C)N2C(=O)C3(SCC(=O)N3c3ccc(F)cc3)c3cc(C)cc1c32 (configuration not stated)	-63	50*	4	3
O=C(CN1CCN(c2ncc(C(F)(F)F)cc2Cl)CC1)NC(=O)NCc1ccccc1	-1	-4	20	-16
CCOC(=O)c1cnc(-n2nc(C)cc2C)nc1N(CC)CC	-70	18	0	-5
SMILES	BB579 growth dn	PostGolgi ctrl	PostGolgi yeast	Yeast lifespan up
CN1CCc2c(sc3c2c(=O)n(-c2ccccc2)c2n[nH]c(=S)n32)C1	-21	4	2	-19
CCOC(=O)c1c(C)[nH]c(C)c1C(=O)COC(=O)c1ccc(Cl)c(S(N)(=O)=O)c1	-48	4	-3	-8
c1ccc(COc2ccc(Nc3ncnc4nc[nH]c34)cc2)cc1	-10	70*	-1	-11
COc1ccc(C(=O)NC(C)c2nnc(SCc3ccc(Cl)c(Cl)c3)n2C)cc1 (configuration not stated)	-8	10	33*	-3
COc1ccc(CNC(=O)c2c(C)oc3c2C(=O)c2ccccc2C3=O)cc1	11	·	·	5
Cc1sc2nc(C3CC3)nc(SCC(=O)N3CCc4ccccc4C3)c2c1C	-21	37*	14	-4

High-throughput results (PubChem)
